According to ChEMBL document CHEMBL3112482, “Nonclassical antifolates, part 5. Benzodiazepine analogs as a new class of DHFR inhibitors: synthesis, antitumor testing and molecular modeling study” (Eur J Med Chem, 2014):

Experiments:
CCRF-CEM = assay: Growth inhibition of human CCRF-CEM cells at 10 uM after 48 hrs; format: functional; conditions: read-out: GI
Method in brief: (§1)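 Single-dose primary screen in the NCI 60 human tumour cell line panel, run at the NCI facility. The panel covers nine subpanels: leukaemia, non-small cell lung, colon, CNS, melanoma, ovarian, renal, prostate and breast. Read-out was percent growth of treated cells, shown as a mean graph and reported as percent growth inhibition.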

SF-268 = assay: Growth inhibition of human SF268 cells at 10 uM after 48 hrs; format: functional; conditions: SF-268, 48 h, read-out: GI
Method in brief: (§2)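 NCI 60-cell-line disease-oriented human tumor panel, single-dose primary screen at 10 µM. Data given as mean-graph percent growth of treated cells, reported as percent growth inhibition (GI %).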

SNB-19 = assay: Growth inhibition of human SNB19 cells at 10 uM after 48 hrs; format: functional; conditions: SNB-19, 48 h, read-out: GI; method in brief: as §2
MDA-MB-231 = assay: Growth inhibition of human MDA-MB-231 cells at 10 uM after 48 hrs; format: functional; conditions: MDA-MB-231, 48 h, read-out: GI; method in brief: as §1
HT-29 = assay: Growth inhibition of human HT-29 cells at 10 uM after 48 hrs; format: functional; conditions: HT-29, 48 h, read-out: GI; method in brief: as §1
[1] = Growth inhibition of human OVCAR4 cells at 10 uM after 48 hrs; format: functional; conditions: OVCAR-4, 48 h, read-out: GI; method in brief: as §1
Dihydrofolate reductase = molecular target: T1, Dihydrofolate reductase (Bos taurus, UniProt P00376); assay: Inhibition of bovine liver DHFR measured for every 1 min of 10 mins
T1 sequence (P00376 whole entry): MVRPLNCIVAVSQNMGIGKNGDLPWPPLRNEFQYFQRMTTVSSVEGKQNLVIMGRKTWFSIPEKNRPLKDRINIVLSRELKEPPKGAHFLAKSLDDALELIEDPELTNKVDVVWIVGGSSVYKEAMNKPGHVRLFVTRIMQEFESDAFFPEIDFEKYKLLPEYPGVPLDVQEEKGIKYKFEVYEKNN

SR = assay: Growth inhibition of human SR cells at 10 uM after 48 hrs; format: functional; conditions: read-out: GI; method in brief: as §2
[2] = Growth inhibition of human OVCAR5 cells at 10 uM after 48 hrs; format: functional; conditions: OVCAR-5, 48 h, read-out: GI; method in brief: as §1
MCF7 = assay: Growth inhibition of human MCF7 cells at 10 uM after 48 hrs; format: functional; conditions: MCF7, 48 h, read-out: GI; method in brief: as §1
SK-MEL-2 = assay: Growth inhibition of human SK-MEL-2 cells at 10 uM after 48 hrs; format: functional; conditions: SK-MEL-2, 48 h, read-out: GI; method in brief: as §2
[3] = Growth inhibition of human NCI-ADR-RES cells at 10 uM after 48 hrs; format: functional; conditions: read-out: GI; method in brief: as §1
SK-MEL-28 = assay: Growth inhibition of human SK-MEL-28 cells at 10 uM after 48 hrs; format: functional; conditions: SK-MEL-28, 48 h, read-out: GI; method in brief: as §2
[4] = Growth inhibition of human SF539 cells at 10 uM after 48 hrs; format: functional; conditions: SF-539, 48 h, read-out: GI; method in brief: as §2
786-0 = assay: Growth inhibition of human 786-0 cells at 10 uM after 48 hrs; format: functional; conditions: 786-0, 48 h, read-out: GI; method in brief: as §1
[5] = Growth inhibition of human HCC2998 cells at 10 uM after 48 hrs; format: functional; conditions: HCC 2998, 48 h, read-out: GI; method in brief: as §1
[6] = Growth inhibition of human EKVX cells at 10 uM after 48 hrs; format: functional; conditions: read-out: GI; method in brief: as §1
OVCAR-3 = assay: Growth inhibition of human OVCAR3 cells at 10 uM after 48 hrs; format: functional; conditions: OVCAR-3, 48 h, read-out: GI; method in brief: as §1
[7] = Growth inhibition of human Hs 578T cells at 10 uM after 48 hrs; format: functional; conditions: read-out: GI; method in brief: as §1
MDA-MB-435 = assay: Growth inhibition of human MDA-MB-435 cells at 10 uM after 48 hrs; format: functional; conditions: MDA-MB-435, 48 h, read-out: GI; method in brief: as §1
NCI-H460 = assay: Growth inhibition of human NCI-H460 cells at 10 uM after 48 hrs; format: functional; conditions: NCI-H460, 48 h, read-out: GI; method in brief: as §1
BT-549 = assay: Growth inhibition of human BT549 cells at 10 uM after 48 hrs; format: functional; conditions: BT-549, 48 h, read-out: GI; method in brief: as §1
[8] = Growth inhibition of human UACC257 cells at 10 uM after 48 hrs; format: functional; conditions: UACC-257, 48 h, read-out: GI; method in brief: as §2
MOLT-4 = assay: Growth inhibition of human MOLT4 cells at 10 uM after 48 hrs; format: functional; conditions: MOLT-4, 48 h, read-out: GI; method in brief: as §1
SNB-75 = assay: Growth inhibition of human SNB75 cells at 10 uM after 48 hrs; format: functional; conditions: SNB-75, 48 h, read-out: GI; method in brief: as §2
A549 = assay: Growth inhibition of human A549 cells at 10 uM after 48 hrs; format: functional; conditions: A549, 48 h, read-out: GI; method in brief: as §1
K562 = assay: Growth inhibition of human K562 cells at 10 uM after 48 hrs; format: functional; conditions: K562, 48 h, read-out: GI; method in brief: as §1
OVCAR-8 = assay: Growth inhibition of human OVCAR8 cells at 10 uM after 48 hrs; format: functional; conditions: OVCAR-8, 48 h, read-out: GI; method in brief: as §1
T47D = assay: Growth inhibition of human T47D cells at 10 uM after 48 hrs; format: functional; conditions: read-out: GI; method in brief: as §2
SK-OV-3 = assay: Growth inhibition of human SKOV3 cells at 10 uM after 48 hrs; format: functional; conditions: SK-OV-3, 48 h, read-out: GI; method in brief: as §2
[9] = Growth inhibition of human UO31 cells at 10 uM after 48 hrs; format: functional; conditions: UO-31, 48 h, read-out: GI; method in brief: as §2
TK-10 = assay: Growth inhibition of human TK10 cells at 10 uM after 48 hrs; format: functional; conditions: TK-10, 48 h, read-out: GI; method in brief: as §2
SW-620 = assay: Growth inhibition of human SW620 cells at 10 uM after 48 hrs; format: functional; conditions: SW-620, 48 h, read-out: GI; method in brief: as §2
CAKI-1 = assay: Growth inhibition of human CAKI-1 cells at 10 uM after 48 hrs; format: functional; conditions: CAKI-1, 48 h, read-out: GI; method in brief: as §1
NCI-H322M = assay: Growth inhibition of human NCI-H322M cells at 10 uM after 48 hrs; format: functional; conditions: read-out: GI; method in brief: as §1
NCI-H226 = assay: Growth inhibition of human NCI-H226 cells at 10 uM after 48 hrs; format: functional; conditions: NCI-H226, 48 h, read-out: GI; method in brief: as §1
PC-3 = assay: Growth inhibition of human PC3 cells at 10 uM after 48 hrs; format: functional; conditions: PC-3, 48 h, read-out: GI; method in brief: as §1
NCI-H23 = assay: Growth inhibition of human NCI-H23 cells at 10 uM after 48 hrs; format: functional; conditions: NCI-H23, 48 h, read-out: GI; method in brief: as §1

SMILES | inhibition of growth at 10 µM (CCRF-CEM) [%] | inhibition of growth at 10 µM (SF-268) [%] | inhibition of growth at 10 µM (SNB-19) [%] | inhibition of growth at 10 µM (MDA-MB-231) [%] | inhibition of growth at 10 µM (HT-29) [%] | inhibition of growth at 10 µM [1] [%] | inhibition of growth at 10 µM (SR) [%] | inhibition of growth at 10 µM [2] [%] | inhibition of growth at 10 µM (MCF7) [%] | inhibition of growth at 10 µM (SK-MEL-2) [%] | inhibition of growth at 10 µM [3] [%] | inhibition of growth at 10 µM (SK-MEL-28) [%] | inhibition of growth at 10 µM [4] [%] | inhibition of growth at 10 µM (786-0) [%] | inhibition of growth at 10 µM [5] [%] | inhibition of growth at 10 µM [6] [%] | inhibition of growth at 10 µM (OVCAR-3) [%] | inhibition of growth at 10 µM [7] [%] | inhibition of growth at 10 µM (MDA-MB-435) [%] | inhibition of growth at 10 µM (NCI-H460) [%] | other results
COc1ccc(/C=C2\CCCC3=C(c4ccc(OC)cc4)Nc4ccccc4N=C32)cc1 | < 30 | < 30 | < 30 | < 30 | < 30 | < 30 | 46.1 | < 30 | 44 | < 30 | < 30 | < 30 | < 30 | < 30 | < 30 | < 30 | < 30 | < 30 | 86.2 | < 30 | IC50 (Dihydrofolate reductase): 0.6 µM; inhibition of growth at 10 µM (BT-549): < 30%; inhibition of growth at 10 µM [8]: < 30%; inhibition of growth at 10 µM (MOLT-4): < 30%; inhibition of growth at 10 µM (SNB-75): < 30%; inhibition of growth at 10 µM (A549): < 30%; inhibition of growth at 10 µM (K562): 49.1%; inhibition of growth at 10 µM (OVCAR-8): < 30%; inhibition of growth at 10 µM (T47D): < 30%; inhibition of growth at 10 µM (SK-OV-3): < 30%; inhibition of growth at 10 µM [9]: < 30%; inhibition of growth at 10 µM (TK-10): < 30%; inhibition of growth at 10 µM (SW-620): < 30%; inhibition of growth at 10 µM (CAKI-1): < 30%; inhibition of growth at 10 µM (NCI-H322M): < 30%; inhibition of growth at 10 µM (NCI-H226): < 30%; inhibition of growth at 10 µM (PC-3): < 30%; inhibition of growth at 10 µM (NCI-H23): < 30%
COc1ccc(/C=C2\CCCc3c2nc(N)nc3-c2ccc(OC)cc2)cc1 | < 30 | < 30 | < 30 | < 30 | < 30 | < 30 | < 30 | < 30 | < 30 | < 30 | < 30 | < 30 | < 30 | < 30 | < 30 | < 30 | < 30 | < 30 | < 30 | < 30 | IC50 (Dihydrofolate reductase): 18 µM; inhibition of growth at 10 µM (BT-549): < 30%; inhibition of growth at 10 µM [8]: < 30%; inhibition of growth at 10 µM (MOLT-4): < 30%; inhibition of growth at 10 µM (SNB-75): < 30%; inhibition of growth at 10 µM (A549): < 30%; inhibition of growth at 10 µM (K562): < 30%; inhibition of growth at 10 µM (OVCAR-8): < 30%; inhibition of growth at 10 µM (T47D): < 30%; inhibition of growth at 10 µM (SK-OV-3): < 30%; inhibition of growth at 10 µM [9]: < 30%; inhibition of growth at 10 µM (TK-10): < 30%; inhibition of growth at 10 µM (SW-620): < 30%; inhibition of growth at 10 µM (CAKI-1): < 30%; inhibition of growth at 10 µM (NCI-H322M): < 30%; inhibition of growth at 10 µM (NCI-H226): < 30%; inhibition of growth at 10 µM (PC-3): < 30%; inhibition of growth at 10 µM (NCI-H23): < 30%
Cc1nc2c(c(-c3ccc(Br)cc3)n1)CCC/C2=C\c1ccc(Br)cc1 | < 30 | < 30 | < 30 | < 30 | < 30 | < 30 | < 30 | < 30 | 56.7 | < 30 | < 30 | < 30 | < 30 | < 30 | < 30 | < 30 | < 30 | < 30 | < 30 | < 30 | inhibition of growth at 10 µM (BT-549): < 30%; inhibition of growth at 10 µM [8]: < 30%; inhibition of growth at 10 µM (MOLT-4): < 30%; inhibition of growth at 10 µM (SNB-75): < 30%; inhibition of growth at 10 µM (A549): < 30%; inhibition of growth at 10 µM (K562): < 30%; inhibition of growth at 10 µM (OVCAR-8): < 30%; inhibition of growth at 10 µM (T47D): < 30%; inhibition of growth at 10 µM (SK-OV-3): < 30%; inhibition of growth at 10 µM [9]: < 30%; inhibition of growth at 10 µM (TK-10): < 30%; inhibition of growth at 10 µM (SW-620): < 30%; inhibition of growth at 10 µM (CAKI-1): < 30%; inhibition of growth at 10 µM (NCI-H322M): < 30%; inhibition of growth at 10 µM (NCI-H226): < 30%; inhibition of growth at 10 µM (PC-3): < 30%; inhibition of growth at 10 µM (NCI-H23): < 30%
